Source: ChEMBL document CHEMBL1134248, “1,4-Benzodiazepine peripheral cholecystokinin (CCK-A) receptor agonists” (2001)

What follows are compounds tested on Rattus norvegicus (assay: In vivo anoretic efficacy in the rat conditioned feeder assay measured as dose that produced half maximal response).
Format: functional
How it was run: (§1)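 Fasted rats in a conditioned-feeder model, dosed intraperitoneally; food intake measured at 30 min versus control animals. %Max is the percentage reduction in intake at 10 µmol/kg (CCK-8 at 0.5 µmol/kg). ED50 is the dose producing 50% of the maximal response seen at 10 µmol/kg.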

| Structure (SMILES) | ED50 |
| --- | --- |
| COc1ccc(N(C(=O)CN2C(=O)C(NC(=O)Nc3cccc(C(=O)O)c3)[N+]([O-])=C(C3CCCCC3)c3ccccc32)C(C)C)cc1 (configuration not stated) | 80 nmol/kg |
| COc1ccc(N(C(=O)CN2C(=O)C(NC(=O)Nc3ccccc3)[N+]([O-])=C(C3CCCCC3)c3ccccc32)C(C)C)cc1 (configuration not stated) | 25 nmol/kg |
| COc1ccc(N(C(=O)CN2C(=O)C(Cc3n[nH]c4ccccc34)[N+]([O-])=C(c3ccccc3)c3ccccc32)C(C)C)cc1 (configuration not stated) | 150 nmol/kg |

Each compound was assayed on Rattus norvegicus (assay: Percentage maximal response in rats at 10 umol/kg administered intraperitoneally).
Format: functional
How it was run: as §1

| Structure (SMILES) | Max |
| --- | --- |
| COc1ccc(N(C(=O)CN2C(=O)C(NC(=O)Nc3cccc(C(=O)O)c3)[N+]([O-])=C(C3CCCCC3)c3ccccc32)C(C)C)cc1 (configuration not stated) | 69% |
| COc1ccc(N(C(=O)CN2C(=O)C(NC(=O)Nc3ccccc3)[N+]([O-])=C(C3CCCCC3)c3ccccc32)C(C)C)cc1 (configuration not stated) | 75% |
| COc1ccc(N(C(=O)CN2C(=O)C(Cc3n[nH]c4ccccc34)[N+]([O-])=C(c3ccccc3)c3ccccc32)C(C)C)cc1 (configuration not stated) | 79% |

Species: Cavia porcellus
Assay: Concentration at which 50% of the maximal contraction was observed for % CCK
Format: functional
How it was run: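 Isolated guinea pig gallbladder strips incubated with test ligand 30 min at 37 °C; contraction read as efficacy relative to CCK-8 (1 µM) = 100%. Single-concentration efficacy taken at 30 µM. Full dose–response curves run for ligands giving >40% of the CCK-8 response; ED50 is the concentration giving 50% of maximal contraction. Agonism checked for reversal by CCK-A antagonist MK-329.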

| Structure (SMILES) | ED50 |
| --- | --- |
| COc1ccc(N(C(=O)CN2C(=O)C(NC(=O)Nc3cccc(C(=O)O)c3)[N+]([O-])=C(C3CCCCC3)c3ccccc32)C(C)C)cc1 (configuration not stated) | 3 nM |
| COc1ccc(N(C(=O)CN2C(=O)C(NC(=O)Nc3ccccc3)[N+]([O-])=C(C)c3ccccc32)C(C)C)cc1 (configuration not stated) | 202 nM |
| COc1ccc(N(C(=O)CN2C(=O)C(NC(=O)Nc3ccccc3)[N+]([O-])=C(C3CCCCC3)c3ccccc32)C(C)C)cc1 (configuration not stated) | 342 nM |
| COc1ccc(N(C(=O)CN2C(=O)C(CC(=O)Nc3ccccc3)N=C(c3ccccc3)c3ccccc32)C(C)C)cc1 (configuration not stated) | 1100 nM |
| COc1ccc(N(C(=O)CN2C(=O)C(NC(=O)Nc3ccccc3)N=C(C)c3ccccc32)C(C)C)cc1 (configuration not stated) | 296 nM |
| CC(C)N(C(=O)CN1C(=O)C(Cc2c[nH]c3ccccc23)N=C(c2ccccc2)c2ccccc21)c1ccccc1 (configuration not stated) | 41 nM |
| COc1ccc(N(C(=O)CN2C(=O)C(NC(=O)c3cc4ccccc4[nH]3)[N+]([O-])=C(C3CCCCC3)c3ccccc32)C(C)C)cc1 (configuration not stated) | 131 nM |
| COc1ccc(N(C(=O)CN2C(=O)C(NC(=O)Nc3ccccc3)N=C(C3CCCCC3)c3ccccc32)C(C)C)cc1 (configuration not stated) | 233 nM |
| COc1ccc(N(C(=O)CN2C(=O)C(Cc3n[nH]c4ccccc34)[N+]([O-])=C(c3ccccc3)c3ccccc32)C(C)C)cc1 (configuration not stated) | 13 nM |

Species: Cavia porcellus
Assay: In vitro functional efficacy determined by maximal contraction of isolated guinea pig gallbladder at 1 uM concentration of compound relative to CCK-8 at 1 uM
How it was run: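 Isolated guinea pig gallbladder exposed to test ligand for 30 min at 37 °C. Maximal contraction at a single compound concentration is expressed relative to the CCK-8 contraction, set at 100%. Selective CCK-A antagonist MK-329 was used to check reversal of agonist responses.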

| Structure (SMILES) | inhibition at 1 µM |
| --- | --- |
| COc1ccc(N(C(=O)CN2C(=O)C(Cc3n[nH]c4ccccc34)N=C(c3ccccc3)c3ccccc32)C(C)C)cc1 (configuration not stated) | 27% |
| COc1ccc(N(C(=O)CN2C(=O)C(NC(=O)Nc3cccc(C(=O)O)c3)N=C(c3ccccc3)c3ccccc32)C(C)C)cc1 (configuration not stated) | 27% |
